Data set [1] is described as follows: Metabolic stability in Beagle dog hepatocytes assessed as half life at 5 microM incubated upto 180 mins by LC/MS analysis. In kind it is ADME, cell-based, Canis lupus familiaris, Hepatocyte. The method in brief: (§1)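 Cryopreserved hepatocytes from the listed species, in suspension at 200,000 cells/well in Williams Medium E with 2 mM L-glutamine and 25 mM HEPES. Compound final 5 µM in 0.5% DMSO, sampled at 0, 15, 60, 90 and 180 min. ACN precipitation, LC-MS. Hepatocyte-free medium served as negative control and 7-ethoxycoumarin as reference; duplicates.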

Data set [2] can be described thus: Metabolic stability in Sprague-Dawley rat hepatocytes assessed as half life at 5 microM incubated upto 180 mins by LC/MS analysis. In kind it is ADME, cell-based, Hepatocyte. The method in brief:
as §1

Data set [3] is described as follows: Metabolic stability in human hepatocytes assessed as intrinsic clearance measured per million cells at 5 microM incubated upto 180 mins by LC/MS analysis. It counts as ADME, cell-based, Hepatocyte. To be noted: read-out: CLH. The method in brief: as §1
Data set [4] in a line: Metabolic stability in human hepatocytes assessed as half life at 5 microM incubated upto 180 mins by LC/MS analysis. It counts as ADME, cell-based, Hepatocyte. An outline of the steps: as §1
Data set [5] in a line: Metabolic stability in CD-1 mouse hepatocytes assessed as half life at 5 microM incubated upto 180 mins by LC/MS analysis. It counts as ADME, cell-based, Hepatocyte. The method in brief: as §1
A short description of data set [6]: Metabolic stability in Sprague-Dawley rat hepatocytes assessed as intrinsic clearance measured per million cells at 5 microM incubated upto 180 mins by LC/MS analysis. It counts as ADME, cell-based, Hepatocyte. The settings on record: read-out: CLH. An outline of the steps: as §1
The nature of data set [7]: Metabolic stability in CD-1 mouse hepatocytes assessed as intrinsic clearance measured per million cells at 5 microM incubated upto 180 mins by LC/MS analysis. It counts as ADME, cell-based, Hepatocyte. To be noted: read-out: CLH. The method in brief: as §1
A short description of data set [8]: Metabolic stability in Beagle dog hepatocytes assessed as intrinsic clearance measured per million cells at 5 microM incubated upto 180 mins by LC/MS analysis. It counts as ADME, cell-based, Canis lupus familiaris, Hepatocyte. To be noted: read-out: CLH. The method in brief: as §1

Here are results for one compound from ChEMBL document CHEMBL5321201, “Investigation of morpholine isosters for the development of a potent, selective and metabolically stable mTOR kinase inhibitor” (Eur J Med Chem, 2023).

One may read the half-life as the time in which the quantity being followed falls by half. Take `CCOc1ccc2ccc(=O)oc2c1`: the half-life at 5 µM in data set [1] stood at 18 min; in data set [2] it was 47 min; in data set [4], 39 min; in data set [5] it was 17 min. Moreover, the hepatocyte CLint at 5 µM in data set [3] was determined as 22 µL/min/1e6 cells; in data set [6], 18 µL/min/1e6 cells; in data set [7], 50 µL/min/1e6 cells; in data set [8], 45 µL/min/1e6 cells.
